Screening results from PubChem BioAssay.
Hep lipid drop: inhibitors of hepatocyte lipid droplet formation, primary screen, imaging, high-throughput imaging, BODIPY stain; AML12 mouse hepatocytes, oleate lipid droplets; inhibition, % at 6.5 µM; 240,000 compounds, 0.4% hits; AID 1656, 2009;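 active = lipid droplet intensity inhibited by at least 50%, with more than 500 cells counted; inconclusive = wells with under 300 cells, treated as cytotoxic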
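Assay system: AML12 mouse liver cells | Compound dosing: One dose, 6.5 µM compound | Read-out basis: Droplet intensity reduction, % inhibition | Measured by: Fluorescence imaging, 20x objective, two fields per well | Schedule: Overnight treatment with compound plus oleate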
aSyn UTR inh: MLPCN primary screen, SNCA 5' untranslated region; alpha-synuclein 5'UTR reporter, inhibitor activity; inhibition, % (tested at 7.5 µM); 300,000 compounds, 0.82% hits; in the data active = inhibition above about 60%; inconclusive = no clear call, values can overlap the other calls;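 note: H4 neuroglioblastoma cells stably carrying SNCA 5'UTR luciferase fusion; 0% = DMSO wells and 100% = positive control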
H9c2 TAG inh: inhibitors of triacylglycerol accumulation, primary screen, cell-based, uHTS, fluorescence, H9c2 | 230,000 compounds, 0.66% hits | AID 651582, 2012 | inhibition, % at 12.5 µM | H9c2 cells, Nile Red lipid (TAG) fluorescence; cells loaded with 200 µM oleic acid;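 active = pattern-corrected inhibition of lipid staining of at least 50% with the nuclear-stain viability signal not falling by more than 50%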;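 note: 0% = DMSO wells and 100% = triacsin C control wells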
697 NFkB inh: inhibitors of PMA/ionomycin-induced NF-kB reporter, 697 cells, primary screen, B-cell NF-kB inhibitor project, cell-based, luminescence, uHTS; 697 B-cell NF-kB luciferase reporter, 16 h; inhibition, % at 4 µM; 330,000 compounds, 0.33% hits; AID 435022, 2010; in the data active = inhibition above about 35%
APP 5UTR inh: inhibitors of APP translation via 5'UTR reporter, primary screen, APP 5'UTR luciferase, SH-SY5Y cells; SH-SY5Y APP 5'UTR-luciferase reporter, luminescence; inhibition, % at 2 µM; 190,000 compounds, 0.82% hits;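 active = inhibition above a set limit, derived from the sample mean plus 3 SD, cut at about 45% in these data; inconclusive = one replicate passes the limit while the other fails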
Jurkat NFkB inh: inhibitors of induced NF-kB luciferase reporter, primary screen, TCR NF-kB activation inhibitor project, cell-based, luminescence, uHTS; inhibition, % at 4 µM; Jurkat, PMA/ionomycin-induced NF-kB luciferase reporter; 330,000 compounds, 0.53% hits; in the data active = inhibition above about 50%
Active calls of the source: *; ? = inconclusive; nt = not tested or not shown. An excerpt weighted towards active compounds, which were near 1.9% of everything screened.

SMILES	Hep lipid drop	aSyn UTR inh	H9c2 TAG inh	697 NFkB inh	APP 5UTR inh	Jurkat NFkB inh
COc1ccc(Nc2nc(N3CCCCC3)c3ccccc3n2)cc1	nt	-13	-9	-55	-8	16
CSc1ncccc1C(=O)Nc1cc(C)ccn1	9	-5	4	5	nt	11
CN(C)c1ccc(Nc2nc(N)c3ccccc3n2)cc1	3	109*	nt	-83	nt	-23
Cc1cc(C)n(CCC(=O)N/N=C/c2c(O)ccc3ccccc23)n1	0	73*	-1	0	nt	27
CC(=O)N(C)c1cccc([N+](=O)[O-])c1	-4	21	-4	7	87*	-15
O=[N+]([O-])/C(=C\Nc1ccc(F)cc1F)S(=O)(=O)c1ccccc1	12	2	nt	-30	nt	-4
O=C1C(Cl)=C(Nc2ccc3cn[nH]c3c2)C(=O)c2ccccc21	0	100*	nt	nt	nt	nt
CN1CCN(C(=O)c2cccc3c(-c4ccc(F)c(F)c4)coc23)CC1	nt	nt	12	nt	nt	nt
CCCCN(CCCNC(=S)NCCCc1cnc[nH]1)c1ccc(Br)cn1	nt	nt	-18	nt	nt	nt
COc1ccc(OCC(=O)OCC(=O)NCc2ccc(F)cc2)cc1	4	22	3	17	64*	-2
CC(C)(C)c1cc(CCC(=O)N2CCNCC2)c(C(C)(C)C)cc1O	-3	-1	55*	0	2	10
COc1ccc(-c2c(C#N)c(N)nc(Sc3ccc(Cl)cc3)c2C#N)cc1	12	?	54*	-18	nt	15
C=CCN1CN(Cc2ccco2)CNC1=S	18	9	nt	-27	62*	-19
CCn1c(=O)n(CC)c2cc(S(N)(=O)=O)ccc21	nt	8	2	21	-6	11
CC(C)(C)n1nc(-c2ccc(Cl)cc2)c2c(N)ncnc21	nt	105*	38	-35	-13	7
CCOc1ccc(C(=O)Nc2cc(C)c3c(=O)oc4ccccc4c3n2)cc1	nt	-7	10	-9	-4	-9
COc1ccccc1C(CCNCc1ccc(N(C)C)cc1)c1ccc(OC(C)C)cc1 (stereo unspecified)	-2	135*	nt	-13	nt	22
CCc1nc2ccc(C(=O)NCCOc3ccc(OC)cc3)cn2c1N(CC)CCN(C)C	nt	nt	10	nt	nt	nt
NC1=NC2=C(CCCC2)C2(CCCCC2)S1	16	77*	16	-32	8	1
COC(=O)c1c(NC(=O)COc2ccc(Cl)cc2)sc2c1CC(C)(C)NC2(C)C	-33	83*	137	-1	nt	28
CCOC(=O)c1sc(=NC(=O)c2cccs2)n(C)c1C	-7	-122	11	-186	-141	-148
O=C(NCC(c1ccco1)N1CCc2ccccc21)C(=O)Nc1ccccc1F (stereo unspecified)	nt	-17	3	0	nt	-4
O=C1c2ccc3c4c(ccc(c24)C(=O)N1CCCCO)C(=O)N(CCCCO)C3=O	-27	111*	73*	nt	28	nt
Nc1ccc(N=Nc2ccccc2O)c(N)c1	nt	-136	15	-137	nt	-103
O=C(Nc1nc2cc3c(cc2s1)OCCO3)C1=COCCO1	-2	99*	-3	4	nt	37
SMILES	Hep lipid drop	aSyn UTR inh	H9c2 TAG inh	697 NFkB inh	APP 5UTR inh	Jurkat NFkB inh
COC(=O)c1nn(-c2ccc(-c3ccccc3)cc2)cc1O	nt	67*	11	-149	-156	-84
CC1=CN2C(=N)/C(=C/c3ccc([N+](=O)[O-])o3)C(=O)N=C2S1	-1	-56	nt	nt	48*	nt
CC(C)COc1ccc(C(=O)Nc2sc3c(c2C(=O)O)CC(C)(C)OC3)cc1	-14	63*	nt	-2	8	-1
CN(C)c1cccc(C(=O)OCC(=O)NC(=O)NCc2ccccc2)c1	nt	nt	-13	9	nt	7
COc1ccc(C(=O)Nc2sc3c(c2C(=O)O)CC(C)(C)OC3)cc1	15	63*	-4	-12	-2	5
O=[N+]([O-])c1ccc(N/N=C/c2ccc[nH]2)cc1	7	nt	nt	nt	65*	nt
CCCN1C(=O)C(=O)N(CC(=O)N2c3ccccc3NC(=O)CC2C)C1=O (stereo unspecified)	nt	nt	2	nt	nt	nt
COc1ccc(CN(C)C(=O)c2cc(-c3ccccc3)nc3ccc(C)cc23)c(OC)c1	nt	nt	21	nt	nt	nt
Cc1ccc(-c2nc3cc(N)ccc3o2)c(C)c1	nt	20	24	-182	-42	-102
Cc1ccccc1Cn1c(O)c(N=NC(=S)Nc2ccccc2F)c2ccccc21	44	73*	29	0	15	10
CC1CCN(C(=O)c2ccccc2SCC(=O)NCC2CCCCC2)CC1	nt	-13	8	-21	nt	-7
CCC(C)NC(=O)c1ccc(C)c(NC(=O)C2=C(C)OCCS2)c1 (stereo unspecified)	-6	1	nt	0	nt	-6
COc1ccc(C(C(=O)NC(C)(C)C)N(C(=O)CCC(=O)Nc2cc(C)on2)c2cccc(C)c2C)cc1 (stereo unspecified)	-2	-5	nt	7	nt	4
COc1cc(SC)ccc1C(=O)Nc1ccc(Cl)cn1	12	100*	-11	-174	-148	-54
c1ccc(CNc2nc(NCc3ccccc3)c3ccccc3n2)cc1	-16	106*	20	-36	nt	38
O=C(CCN1C(=O)c2ccc(Br)cc2C1=O)NC1CCCCC1	4	7	9	-12	nt	1
CCCCC(=O)NC(c1cccc([N+](=O)[O-])c1)c1c(OC(C)=O)ccc2ccccc12 (stereo unspecified)	-2	12	nt	9	-2	-32
CCOC(=O)N1CCN(C(=O)CN(c2ccccc2OC)S(=O)(=O)c2ccc(OC)cc2)CC1	0	17	-5	17	-1	-13
CCOc1ccc(C2OCCC(C)O2)cc1OC (stereo unspecified)	nt	nt	2	nt	nt	nt
CN1CCCC1CCNc1ccc2oc3ccccc3c(=O)c2c1 (stereo unspecified)	nt	-38	nt	-63	nt	-130
CC(=O)Nc1ccc(S(=O)(=O)N2CC3(C)CC2CC(C)(C)C3)cc1 (stereo unspecified)	17	11	-2	4	12	3
CN1C=C/C(=C\c2cc[n+](C)c3ccccc23)c2ccccc21	-53	74*	8	nt	32	nt
COC(=O)c1sccc1NC(=O)c1cc(-c2cccc(C)c2)nc2ccccc12	nt	11	-25	9	-9	15
CCCCN1C2=C(C(=O)CCC2)C(c2ccc(Cl)c(Cl)c2)C2=C1c1ccccc1C2=O (stereo unspecified)	nt	-9	60*	-21	7	-3
Cn1nnnc1Sc1ncnc2scc(-c3ccc(C#N)cc3)c12	nt	nt	64	-246	nt	-9
Cc1cc2ncn(/N=C/c3ccc([N+](=O)[O-])s3)c2cc1C	2	-117	nt	nt	13	nt
COC(=O)c1ccc(CNC(=O)C(C)N=C2NS(=O)(=O)c3ccccc32)cc1 (stereo unspecified)	nt	nt	4	1	nt	4
CC(=O)NC(c1ccco1)c1cc(Cl)c2cccnc2c1O (stereo unspecified)	nt	nt	0	nt	nt	nt
NCCOc1ccc(C23CC4CC(CC(C4)C2)C3)cc1	0	81*	98	-26	-21	-51
COc1ccc(-n2nnnc2CNC(=O)c2ccc3c(c2)OCO3)cc1	nt	0	-39	-5	nt	17
